Measurements from ChEMBL document CHEMBL5584259, “NMR-Guided Isolation of Anti-inflammatory Carabranolides from the Fruits of Carpesium abrotanoides L” (J Nat Prod, 2024).

Key:
[1] = system: RAW264.7; assay: Cytotoxicity against mouse RAW264.7 cells assessed as reduction in cell viability up to 20 uM incubated for 24 hrs by MTT assay; assay type: toxicity, cell-based; settings: raw264.7, 24 h
Outline: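 Viability read by MTT in parallel with the NO assay: RAW264.7 at 1 × 10^5/well, compound at 1.25–20 μM in triplicate, LPS 100 ng/mL for 24 h.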

[2] = system: RAW264.7; assay: Antiinflammatory activity in mouse RAW264.7 cells assessed as inhibition of LPS-induced NO production incubated for 24 hrs by Griess reagent based assay; assay type: functional, cell-based; settings: for IC50: RAW264.7, 24 h
Outline: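 RAW264.7 (ATCC) grown in DMEM + 10% FBS, 37 °C, 5% CO2. Cells at 1 × 10^5/well treated with compound or dexamethasone at 1.25, 2.5, 5, 10, 20 μM in triplicate, then stimulated with LPS 100 ng/mL for 24 h. Supernatant nitrite measured with Griess reagent, absorbance 550 nm; IC50 from concentration series.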

[3] = system: RAW264.7; assay: Antiinflammatory activity in mouse RAW264.7 cells assessed as inhibition of LPS-induced iNOS protein expression incubated for 24 hrs by Western blot analysis; assay type: functional, cell-based; settings: dose 5-20 µM
Outline: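 Cells seeded at 5 × 10^5/well, exposed to compound at 10, 20, 40 μM or dexamethasone 5 μM, then LPS 0.5 μg/mL for 24 h. RIPA lysates run on 8% SDS-PAGE, transferred to PVDF. Probed overnight at 4 °C for iNOS with GAPDH as loading control, then secondary antibody 1 h at room temperature.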

Row | IC50 [2] [µM] | Compound | Activity [1] | inhibition [3] | inhibition [2]
1 | 9.87 | C=C1C(=O)O[C@@H]2C[C@]3(C)[C@@H](CC[C@@H](C)OC(=O)CCCCCCCCC(O)CCCCCCO)[C@@H]3C[C@H]12 (stereo not given in full) | Non-Toxic |  | 
2 | 9.15 | C=C1C(=O)O[C@@H]2C[C@]3(C)[C@@H](CC[C@@H](C)OC(=O)CC4CCC(=O)C=C4C)[C@@H]3C[C@H]12 (stereo not given in full) | Non-Toxic | Dose-Dependent Effect | Dose-Dependent Effect
3 | > 20 | C=C1C(=O)O[C@@H]2C[C@]3(C)C(CC[C@@H](C)OC(=O)C[C@@H](O)CCCCCCCCCCCCCC)[C@@H]3C[C@H]12 (stereo not given in full) | Non-Toxic |  | 
4 | 11.8 | C=C1C(=O)O[C@@H]2C[C@]3(C)[C@@H](CC[C@@H](C)OC(=O)CCCC[C@H](O)/C=C/[C@@H](O)[C@H](O)CCCCCCCC)[C@@H]3C[C@H]12 | Non-Toxic |  | 
5 | > 20 | C=C1C(=O)O[C@@H]2C[C@]3(C)[C@@H](CC[C@@H](C)OC(=O)CCCCCCC/C=C/C/C=C/CCCCC)[C@@H]3C[C@H]12 | Non-Toxic |  | 
6 | 9.35 | C=C1C(=O)O[C@@H]2C[C@]3(C)C(CC[C@@H](C)OC(=O)CCCCCCCC(=O)O)[C@@H]3C[C@H]12 (stereo not given in full) | Non-Toxic |  | 
7 | 9.75 | C=C1C(=O)O[C@@H]2C[C@]3(C)C(CC[C@@H](C)OC(=O)CCCCCCCCO)[C@@H]3C[C@H]12 (stereo not given in full) | Non-Toxic |  | 
8 | > 20 | C=C1C(=O)O[C@@H]2C[C@]3(C)[C@@H](CC[C@@H](C)OC(=O)CCCCCCCCCCCCCCC)[C@@H]3C[C@H]12 | Non-Toxic |  | 

The remaining lines, values behind:

Row | Compound | IC50 [2] [µM] | Activity [1] | inhibition [3] | inhibition [2]
9 | C=C1C(=O)O[C@@H]2C[C@]3(C)[C@@H](CC[C@@H](C)OC(=O)CCCCCCC[C@H]4OC(=O)C[C@H]4O)[C@@H]3C[C@H]12 | 15.1 | Non-Toxic |  | 
10 | C=C1C(=O)O[C@@H]2C[C@]3(C)[C@@H](CC[C@@H](C)OC(=O)Cc4ccc(O)cc4C)[C@@H]3C[C@H]12 | 5.82 | Non-Toxic | Dose-Dependent Effect | Dose-Dependent Effect
11 | C=C1C(=O)O[C@@H]2C[C@]3(C)[C@@H](CC[C@@H](C)OC(=O)CCCC[C@@H](O)/C=C/[C@@H](O)[C@H](O)CCCCCCCC)[C@@H]3C[C@H]12 | 11.6 | Non-Toxic |  | 
12 | C=C1C(=O)O[C@@H]2C[C@]3(C)[C@@H](CC[C@@H](C)OC(=O)CCCCCCC[C@@H]4OC(=O)C[C@H]4O)[C@@H]3C[C@H]12 | 8.67 | Non-Toxic | Dose-Dependent Effect | Dose-Dependent Effect
13 | C=C1C(=O)O[C@@H]2C[C@]3(C)[C@@H](CC[C@@H](C)OC(C)=O)[C@@H]3C[C@H]12 | 5.64 | Non-Toxic | Dose-Dependent Effect | Dose-Dependent Effect
14 | C[C@@H]1C[C@H]2[C@@H]3CCC4=CC(=O)C=C[C@]4(C)[C@@]3(F)[C@@H](O)C[C@]2(C)[C@@]1(O)C(=O)CO [DEXAMETHASONE] | 8.52 |  |  | 
